≈ marks a conversion by molar mass, not a printed value.
Key:
Aspergillus fumigatus = test: Antifungal activity against Aspergillus fumigatus ATCC 26934; assay type: functional
Outline: (§1)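 Broth microdilution per CLSI M38-A2 in RPMI-1640 with MOPS at pH 7.0. Inoculum 1-5 × 10^3 CFU/mL, with twofold compound dilutions spanning 250-0.24 µg/ml (final DMSO <1%). Plates incubated at 35 °C, moist and dark, and read when the control fungus had grown. MIC is total growth inhibition. MFC comes from subculturing clear wells in duplicate onto SDA.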

MCF7 = test: Cytotoxicity against human MCF7 cells assessed as cell growth after 2 days by sulforhodamine B assay; assay type: functional; conditions: MCF7, 48 h
Outline: (§2)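 NCI cell lines were run by the Monks method: cells were plated with compounds from DMSO stocks and incubated 2 days at 37 °C in 5% CO2, in duplicate. Cells were fixed with cold TCA, stained with 0.4% SRB, and the bound dye was solubilized in 10 mM tris-base and read at 515 nm. The zero-day control was subtracted, and GI50 was taken from the curves.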

Nannizzia gypsea = test: Antifungal activity against Microsporum gypseum C 115 2000; assay type: functional
Outline: (§3)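 Dermatophytes tested by CLSI M38-A2 microdilution in MOPS-buffered RPMI-1640 at pH 7.0. Inoculum 1-5 × 10^3 CFU/mL; compounds 250 to 0.24 µg/ml in twofold steps, final DMSO <1%. Incubated at 28 °C in a moist, dark chamber and read according to control growth. MIC is the lowest concentration with complete inhibition. MFC is the lowest concentration with no growth after duplicate subculture on SDA.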

Candida albicans = test: Antifungal activity against Candida albicans ATCC 10213; assay type: functional
Outline: (§4)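 CLSI M27-A3 broth microdilution in RPMI-1640 buffered to pH 7.0 with MOPS. Inoculum 1-5 × 10^3 CFU/mL. Compound twofold dilutions from 250 to 0.24 µg/ml, final DMSO <1%. Incubated at 35 °C in a moist, dark chamber and read at 48 h. MIC is the lowest concentration giving total growth inhibition. For MFC, 5 µL from clear wells was plated in duplicate on SDA; MFC is the lowest concentration with no growth.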

Saccharomyces cerevisiae = test: Antifungal activity against Saccharomyces cerevisiae ATCC 9763; assay type: functional; outline: as §4
Aspergillus flavus = test: Antifungal activity against Aspergillus flavus ATCC 9170; assay type: functional; outline: as §1
Candida tropicalis = test: Antifungal activity against Candida tropicalis C 131 2000; assay type: functional; outline: as §4
SF-268 = test: Cytotoxicity against human SF268 cells assessed as cell growth after 2 days by sulforhodamine B assay; assay type: functional; conditions: SF-268, 48 h; outline: as §2
NCI-H460 = test: Cytotoxicity against human H460 cells assessed as cell growth after 2 days by sulforhodamine B assay; assay type: functional; conditions: NCI-H460, 48 h; outline: as §2
Aspergillus niger = test: Antifungal activity against Aspergillus niger ATCC 9029; assay type: functional; outline: as §1
[1] = test system: Trichophyton mentagrophytes; test: Antifungal activity against Trichophyton mentagrophytes ATCC 9972; assay type: functional; outline: as §3
[2] = Cytotoxicity against human erythrocytes assessed as hemolysis by spectrometric analysis; assay type: cell-based, Erythrocyte
Outline: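 Human heparinized red blood cells were washed in PBS at pH 7.0 and suspended at 4% in sterile 5% glucose. Compounds from DMSO stocks were diluted in 5% glucose to final concentrations of 250 to 0.24 µg/ml and incubated with the cells at 37 °C. Released hemoglobin was read at 540 nm. HC50 is the concentration giving 50% lysis relative to the drug-free value.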

Cryptococcus neoformans = test: Antifungal activity against Cryptococcus neoformans ATCC 32264; assay type: functional; outline: as §4
Trichophyton rubrum = test: Antifungal activity against Trichophyton rubrum C 113 2000; assay type: functional; outline: as §3

| SMILES | MFC (Aspergillus fumigatus) | MIC (Aspergillus fumigatus) | GI50 (MCF7) | MFC (Nannizzia gypsea) | MIC (Nannizzia gypsea) | MIC (Candida albicans) | MFC (Saccharomyces cerevisiae) | MIC (Saccharomyces cerevisiae) | MFC (Aspergillus flavus) | MIC (Aspergillus flavus) | MIC (Candida tropicalis) | GI50 (SF-268) | GI50 (NCI-H460) | MFC (Aspergillus niger) | MIC (Aspergillus niger) | MFC [1] | MIC [1] | HC50 [2] | MFC (Cryptococcus neoformans) | MIC (Cryptococcus neoformans) | other results |
| --- | --- | --- | --- | --- | --- | --- | --- | --- | --- | --- | --- | --- | --- | --- | --- | --- | --- | --- | --- | --- | --- |
| CC1=CC(=O)N(Cc2ccccc2)C1=O | 62.5 µg/mL (≈ 311 µM) | 31.2 µg/mL (≈ 155 µM) | > 10 µg/mL | 7.81 µg/mL (≈ 38.8 µM) | 3.9 µg/mL (≈ 19.4 µM) | 62.5 µg/mL (≈ 311 µM) | 62.5 µg/mL (≈ 311 µM) | 31.2 µg/mL (≈ 155 µM) | 125 µg/mL (≈ 621 µM) | 62.5 µg/mL (≈ 311 µM) | 125 µg/mL (≈ 621 µM) | > 10 µg/mL | > 10 µg/mL | 125 µg/mL (≈ 621 µM) | 62.5 µg/mL (≈ 311 µM) | 31.2 µg/mL (≈ 155 µM) | 31.2 µg/mL (≈ 155 µM) | > 250 µg/mL | 31.2 µg/mL (≈ 155 µM) | 15.6 µg/mL (≈ 77.7 µM) | MFC (Candida albicans): 125 µg/mL (≈ 621 µM); MFC (Candida tropicalis): 250 µg/mL (≈ 1240 µM); MFC (Trichophyton rubrum): 7.81 µg/mL (≈ 38.8 µM); MIC (Trichophyton rubrum): 3.9 µg/mL (≈ 19.4 µM) |
| CCN1C(=O)C=CC1=O [N-ETHYLMALEIMIDE] | 31.2 µg/mL (≈ 250 µM) | 15.6 µg/mL (≈ 125 µM) | 9.9 µg/mL (≈ 79.1 µM) | 7.81 µg/mL (≈ 62.4 µM) | 7.81 µg/mL (≈ 62.4 µM) | 62.5 µg/mL (≈ 499 µM) | 15.6 µg/mL (≈ 125 µM) | 7.81 µg/mL (≈ 62.4 µM) | 15.6 µg/mL (≈ 125 µM) | 15.6 µg/mL (≈ 125 µM) | 62.5 µg/mL (≈ 499 µM) | 6.5 µg/mL (≈ 51.9 µM) | 6.7 µg/mL (≈ 53.5 µM) | 15.6 µg/mL (≈ 125 µM) | 7.81 µg/mL (≈ 62.4 µM) | 15.6 µg/mL (≈ 125 µM) | 7.81 µg/mL (≈ 62.4 µM) | > 250 µg/mL | 31.2 µg/mL (≈ 250 µM) | 15.6 µg/mL (≈ 125 µM) | MFC (Candida albicans): 250 µg/mL (≈ 2000 µM); MFC (Candida tropicalis): 125 µg/mL (≈ 999 µM); MFC (Trichophyton rubrum): 3.9 µg/mL (≈ 31.2 µM); MIC (Trichophyton rubrum): 3.9 µg/mL (≈ 31.2 µM) |
| O=C1C=CC(=O)N1CCc1ccccc1 | 31.2 µg/mL (≈ 155 µM) | 31.2 µg/mL (≈ 155 µM) | 3.6 µg/mL (≈ 17.9 µM) | 7.81 µg/mL (≈ 38.8 µM) | 3.9 µg/mL (≈ 19.4 µM) | 3.9 µg/mL (≈ 19.4 µM) | 7.81 µg/mL (≈ 38.8 µM) | 3.9 µg/mL (≈ 19.4 µM) | 31.2 µg/mL (≈ 155 µM) | 31.2 µg/mL (≈ 155 µM) | 15.6 µg/mL (≈ 77.7 µM) | 4.1 µg/mL (≈ 20.4 µM) | 4.7 µg/mL (≈ 23.4 µM) | 15.6 µg/mL (≈ 77.7 µM) | 15.6 µg/mL (≈ 77.7 µM) | 15.6 µg/mL (≈ 77.7 µM) | 7.81 µg/mL (≈ 38.8 µM) | > 250 µg/mL | 15.6 µg/mL (≈ 77.7 µM) | 7.81 µg/mL (≈ 38.8 µM) | MFC (Trichophyton rubrum): 3.9 µg/mL (≈ 19.4 µM); MIC (Trichophyton rubrum): 1.95 µg/mL (≈ 9.69 µM) |
| O=C1C=CC(=O)N1c1ccc(F)cc1 | 31.2 µg/mL (≈ 163 µM) | 15.6 µg/mL (≈ 81.8 µM) | > 10 µg/mL | 7.81 µg/mL (≈ 40.9 µM) | 3.9 µg/mL (≈ 20.4 µM) | 15.6 µg/mL (≈ 81.8 µM) | 7.81 µg/mL (≈ 40.9 µM) | 3.9 µg/mL (≈ 20.4 µM) | 15.6 µg/mL (≈ 81.8 µM) | 15.6 µg/mL (≈ 81.8 µM) | 15.6 µg/mL (≈ 81.8 µM) | > 10 µg/mL | > 10 µg/mL | 7.81 µg/mL (≈ 40.9 µM) | 7.81 µg/mL (≈ 40.9 µM) | 7.81 µg/mL (≈ 40.9 µM) | 3.9 µg/mL (≈ 20.4 µM) | > 250 µg/mL | 15.6 µg/mL (≈ 81.8 µM) | 7.81 µg/mL (≈ 40.9 µM) | MFC (Candida albicans): 15.6 µg/mL (≈ 81.8 µM); MFC (Candida tropicalis): 15.6 µg/mL (≈ 81.8 µM); MFC (Trichophyton rubrum): 7.81 µg/mL (≈ 40.9 µM); MIC (Trichophyton rubrum): 3.9 µg/mL (≈ 20.4 µM) |
| Cc1ccccc1N1C(=O)C=CC1=O | 125 µg/mL (≈ 668 µM) | 62.5 µg/mL (≈ 334 µM) | > 10 µg/mL | 7.81 µg/mL (≈ 41.7 µM) | 3.9 µg/mL (≈ 20.8 µM) | 15.6 µg/mL (≈ 83.5 µM) | 7.81 µg/mL (≈ 41.7 µM) | 7.81 µg/mL (≈ 41.7 µM) | 62.5 µg/mL (≈ 334 µM) | 62.5 µg/mL (≈ 334 µM) | 15.6 µg/mL (≈ 83.5 µM) | > 10 µg/mL | > 10 µg/mL | 62.5 µg/mL (≈ 334 µM) | 15.6 µg/mL (≈ 83.5 µM) | 3.9 µg/mL (≈ 20.8 µM) | 1.95 µg/mL (≈ 10.4 µM) | > 250 µg/mL | 7.81 µg/mL (≈ 41.7 µM) | 7.81 µg/mL (≈ 41.7 µM) | MFC (Candida albicans): 15.6 µg/mL (≈ 83.5 µM); MFC (Candida tropicalis): 31.2 µg/mL (≈ 167 µM); MFC (Trichophyton rubrum): 3.9 µg/mL (≈ 20.8 µM); MIC (Trichophyton rubrum): 1.95 µg/mL (≈ 10.4 µM) |

— ChEMBL document CHEMBL1772954, “Antifungal, cytotoxic and SAR studies of a series of N-alkyl, N-aryl and N-alkylphenyl-1,4-pyrrolediones and related compounds” (Bioorg Med Chem, 2011)
